# Where “and” joins values, the source holds several entries; their conditions need not be identical. Equal entries are not always repeated.
# Molecular target: Hypoxia-inducible factor 1-alpha (Homo sapiens) (UniProt Q16665)
# Test: HIF reporter inhibition across pancreatic and renal lines – cell-based, luminescence, MIAPaCa-2, 786-0, panel, SAR follow-up (AID 652011)
# Details: MIAPaCa-2/PANC HIF reporter, luciferase luminescence, desferoxamine, overnight, HIF1a, run 1; at 99 µM (top of the series)
# Method in brief: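 Probe or stimulus: desferoxamine stimulus; times: overnight seeding and compound exposure, 37 °C, 5% CO2, 10-min detection; signal: One-Glo luciferase luminescence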
# Chain of Hypoxia-inducible factor 1-alpha (Homo sapiens) (Q16665 whole entry, looked up): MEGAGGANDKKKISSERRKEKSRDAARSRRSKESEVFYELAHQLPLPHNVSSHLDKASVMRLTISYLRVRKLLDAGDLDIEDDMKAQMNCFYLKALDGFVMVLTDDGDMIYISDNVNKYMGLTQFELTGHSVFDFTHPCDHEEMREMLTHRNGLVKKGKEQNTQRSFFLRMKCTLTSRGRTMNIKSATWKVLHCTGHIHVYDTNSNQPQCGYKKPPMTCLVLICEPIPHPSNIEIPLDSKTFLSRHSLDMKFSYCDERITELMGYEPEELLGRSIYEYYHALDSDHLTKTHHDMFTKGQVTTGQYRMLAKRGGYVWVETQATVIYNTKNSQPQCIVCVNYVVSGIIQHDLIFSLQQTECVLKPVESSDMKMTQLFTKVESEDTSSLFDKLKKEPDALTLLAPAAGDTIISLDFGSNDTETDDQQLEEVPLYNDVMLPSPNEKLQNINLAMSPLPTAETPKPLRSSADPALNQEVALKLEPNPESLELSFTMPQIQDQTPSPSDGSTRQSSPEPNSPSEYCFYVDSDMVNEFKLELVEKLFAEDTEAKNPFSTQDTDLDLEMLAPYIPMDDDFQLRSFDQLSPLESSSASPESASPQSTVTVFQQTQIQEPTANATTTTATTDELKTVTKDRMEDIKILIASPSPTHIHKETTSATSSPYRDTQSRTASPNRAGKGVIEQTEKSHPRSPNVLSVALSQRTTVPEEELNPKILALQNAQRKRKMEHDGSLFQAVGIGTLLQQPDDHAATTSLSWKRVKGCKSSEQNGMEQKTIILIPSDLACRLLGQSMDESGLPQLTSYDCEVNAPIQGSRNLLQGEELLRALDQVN
row,SMILES,inhibition
1,C=CCNC(=O)CCc1nc(-c2ccc(C(C)(C)C)cc2)no1,-8.77%
2,CCC(C)NC(=O)CCc1nc(-c2ccc(C(C)(C)C)cc2)no1 (stereo unspecified),-78.9%
3,CC(C)(C)c1ccc(-c2noc(CCC(N)=O)n2)cc1,8.32% and -17.9%
4,CC(C)(C)c1ccc(-c2noc(CCC(=O)NC3CC3)n2)cc1,-50.8%
5,CCNC(=O)CCc1nc(-c2ccccc2C)no1,-25.2%
6,CCNC(=O)CCc1nc(-c2c(Cl)cccc2Cl)no1,13.2%
7,CNC(=O)CCc1nc(-c2ccc(F)cc2)no1,-42.8%
8,CC(C)(C)c1ccc(-c2noc(CCC(=O)Nc3cccnc3)n2)cc1,98.9%
9,CCN(CC)C(=O)CCc1nc(-c2ccc(C(C)(C)C)cc2)no1,-20.8% and 47.7%
10,CC(C)(C)c1ccc(-c2noc(CCC(=O)Nc3cccc([N+](=O)[O-])c3)n2)cc1,96.4%
11,O=C(CCc1nc(-c2ccccc2)no1)NC1CC1,-33.5%
12,CC(C)NC(=O)CCc1nc(-c2ccc(C(C)(C)C)cc2)no1,17.3%
13,CC(C)c1ccc(-c2noc(CCC(=O)NC3CC3)n2)cc1,-58.4%
14,CCOc1ccc(-c2noc(CCC(=O)O)n2)cc1,73.4%
15,CC(C)(C)c1ccc(-c2noc(CCC(=O)NC3CCCCC3)n2)cc1,41.6%
16,CCNC(=O)CCc1nc(-c2cccc(F)c2)no1,-22%

row,SMILES,inhibition
1,CC(C)c1ccc(-c2noc(CCC(=O)NC(C)(C)C)n2)cc1,-0.968%
2,CC(C)(C)c1ccc(-c2noc(CCC(=O)NC3CCC3)n2)cc1,31.6%
3,CCc1ccc(-c2noc(CCC(=O)NC)n2)cc1,-61.6%
4,CNC(=O)CCc1nc(-c2ccc(Cl)cc2)no1,-25.6%
5,CCC(C)NC(=O)CCc1nc(-c2ccc(C(C)C)cc2)no1 (stereo unspecified),-41.9%
6,CC(C)(C)c1ccc(-c2noc(CCC(=O)N3CCOCC3)n2)cc1,-34.2%
7,CC(C)(C)NC(=O)CCc1nc(-c2ccccc2)no1,-47.1%
8,O=C(O)CCc1nc(-c2ccccc2)no1,4.64%
9,CCNC(=O)CCc1nc(-c2cccc(OC)c2)no1,-42.1%
10,CCOc1ccc(-c2noc(CCC(=O)NC)n2)cc1,-41.9%
11,CCCCc1ccc(-c2noc(CCC(=O)NC(C)(C)C)n2)cc1,86.1%
12,CC(C)(C)c1ccc(-c2noc(CCC(=O)O)n2)cc1,94.7%
13,CC(C)(C)c1ccc(-c2noc(CCC(=O)NCC3CCCO3)n2)cc1 (stereo unspecified),-24.5%
14,CNC(=O)CCc1nc(-c2ccc(C(C)(C)C)cc2)no1,21.1%
15,CCNC(=O)CCc1nc(-c2ccc(CC)cc2)no1,-35.2%

# From PubChem BioAssay AID652011 (Sanford-Burnham Center for Chemical Genomics, 2013)
